Screens (PubChem BioAssay)
Most compounds without a hit are left out; they make up all but 2.6% or so of the library.
NR1D1 modulator – modulators of human Rev-erb alpha DNA binding; P20393; Rev-erbα–FITC-DNA binding, fluorescence polarization, 90 min; AID 1259318; actives 0.79% (n = 370,000); activity, % at 10 µM;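 active = activity above about 14%, limit read from the data; passing the limit was not always enough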
Target sequence (P20393 whole entry, looked up): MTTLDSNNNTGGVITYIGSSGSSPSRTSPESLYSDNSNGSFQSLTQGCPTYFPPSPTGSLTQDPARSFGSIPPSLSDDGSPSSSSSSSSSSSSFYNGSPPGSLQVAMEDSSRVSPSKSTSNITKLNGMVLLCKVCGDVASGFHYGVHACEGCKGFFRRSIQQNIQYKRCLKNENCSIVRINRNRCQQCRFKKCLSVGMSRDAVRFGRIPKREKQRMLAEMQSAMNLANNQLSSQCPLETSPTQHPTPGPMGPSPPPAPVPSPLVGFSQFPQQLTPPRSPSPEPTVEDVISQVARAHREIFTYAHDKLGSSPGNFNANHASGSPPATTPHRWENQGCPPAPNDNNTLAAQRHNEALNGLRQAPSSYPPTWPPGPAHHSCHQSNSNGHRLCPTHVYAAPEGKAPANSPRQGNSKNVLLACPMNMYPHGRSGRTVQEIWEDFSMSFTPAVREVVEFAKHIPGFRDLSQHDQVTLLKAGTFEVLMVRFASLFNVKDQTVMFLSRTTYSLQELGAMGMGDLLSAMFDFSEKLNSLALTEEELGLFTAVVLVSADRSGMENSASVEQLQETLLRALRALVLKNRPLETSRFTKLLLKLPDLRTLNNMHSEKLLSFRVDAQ
rCAG binder – r(CAG) repeat RNA binding; AID 651821; inhibition, % at 3 µM; TO-PRO-1 dye displacement fluorescence; actives 1.3% (n = 370,000);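 active = inhibition above the plate cutoff, the mean of all test compounds on that plate plus 3 SD, cut at about 35% in these data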;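 note: higher means more dye released from RNA so lower well fluorescence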
NR2E3 ag-1 – activates human photoreceptor nuclear receptor NR2E3; Q9Y5X4; GST-NR2E3/biotin-RetCOR TR-FRET, 1536-well; inhibition of corepressor binding, % at 4.78 µM; actives 0.12% (n = 320,000);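 active = percent inhibition above the cutoff of mean plus 3 SD of all tested compounds, set per screening campaign, cut at about 20% in these data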
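Test system – NR2E3–RetCOR corepressor complex · Quantity – NR2E3 fusion 1.35 nM · Buffer or medium – Tris pH 7.5 · Incubation – Compound–protein incubation for 5 h at 4 °C · Technique – TR-FRET, Eu(K)-anti-GST donor, streptavidin-D2 acceptor, ex 340, em 617/671 nm · Evaluation – percent inhibition of 671/617 nm emission ratio versus biotin and DMSO controls · Plate – 1536-well format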
NR2E3 ag-2 – agonists of human NR2E3 nuclear receptor. Q9Y5X4. CHO-S Gal4-NCOR/VP16-NR2E3 two-hybrid, luciferase. inhibition of corepressor binding, % at 3.98 µM. actives 0.35% (n = 360,000). AID 602229;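 active = inhibition above the mean of all tested compounds plus 3 SD, cut at about 70% in these data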;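 note: higher means lower luciferase signal from less NR2E3 corepressor binding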
PG9 Ab binder – binds the HIV-1 gp120 antibody PG9 | TR-FRET gp120-PG9 antibody binding | inhibition, % at 6.7 µM | actives 0.43% (n = 360,000); in the data active = inhibition above about 8.5%
PG9 bind confirm – PG9 antibody binding, confirmed. actives 90% (n = 1,500). shares compounds with PG9 Ab binder. TR-FRET PG9 antibody binding, biochemical. AID 651571. inhibition, % at 6.7 µM; in the data active = inhibition above about 9%
PGV04 Ab binding – binds control antibody PGV04 in PG9 binder counter-screen; inhibition, % at 6.7 µM; shares compounds with PG9 Ab binder; AID 651604; actives 95% (n = 1,500); TR-FRET PGV04 antibody-gp120 binding, biochemical; in the data active = inhibition above about 9.5%
PG9 binder DR – PG9 antibody binding, dose response. AID 651848. IC50, µM. TR-FRET PG9 antibody-gp120 binding inhibition. 95 tested, under 10 active. shares compounds with PG9 Ab binder; in the data active = IC50 below about 10 µM
PGV04 binding DR – counter-screen for PG9 binders: binding to control antibody PGV04 | shares compounds with PG9 Ab binder | TR-FRET binding to control antibody PGV04 | IC50, µM | actives 20% (n = 95) | AID 651937
PG126 binding DR – counter-screen for PG9 binders: binding to control antibody PG126. shares compounds with PG9 Ab binder. TR-FRET binding to antibody PG126, counterscreen. IC50, µM. actives 20% (n = 95). AID 651939
Large screens that a line does not name were inactive (follow-up assays come after a bar, where shown). Cut-off read from the data, not from the text of the source, unless noted: active = IC50 below about 9 µM; inactive = the rest.

CCCCN(C)C(=O)Cn1cnc2sc(C)c(S(=O)(=O)N3CCN(c4ccccc4OC)CC3)c2c1=O	none
Cc1nn(-c2cccc(Cl)c2)c2c1C(c1cccnc1)C(C#N)=C(N)O2 (stereo not given)	none
Cc1cc(N2C(=O)C(O)=C(C(=O)c3ccco3)C2c2ccc(Cl)cc2)no1 (stereo not given)	PG9 Ab binder 16.3 | PG9 bind confirm 29.7 | PGV04 Ab binding 40.5
O=C(O)c1ccc(NC2=C/C(=N/S(=O)(=O)c3cccs3)c3ccccc3C2=O)cc1	none (no result: NR2E3 ag-1)
Cc1cc2ccccc2nc1SCC(=O)NC1CCCC1	PG9 Ab binder 9.7 | PG9 bind confirm 15.0 | PGV04 Ab binding 17.5
Cc1cccc(C)c1NC(=O)C1(C)CSCC(=O)N1CC(C)C (stereo not given)	none (no result: NR2E3 ag-1, NR2E3 ag-2)
Cc1ccc(Cn2c(C3CCCN3c3nc(-c4cc(Cl)c(N)c(Cl)c4)cs3)nc3cc(Cl)c(Cl)cc32)cc1 (stereo not given)	PG9 Ab binder 9.7 | PG9 bind confirm 13.9 | PGV04 Ab binding 22.4
COc1ccc(N=Cc2c(O)c3ccccc3oc2=O)cc1	PG9 Ab binder 31.6 | PG9 bind confirm 27.2 | PGV04 Ab binding 39.0
O=C(O)CCSc1ccc2ccccc2n1	PG9 Ab binder 18.0 | PG9 bind confirm 18.8 | PGV04 Ab binding 20.2
Cc1cc(SCC(=O)NC2CCCCC2)nc2ccccc12	PG9 Ab binder 18.0 | PG9 bind confirm 22.0 | PGV04 Ab binding 26.7
CN(C)c1ccc(-c2nnc(-c3ccc(S(=O)(=O)C(F)F)cc3)o2)cc1	PG9 Ab binder 10.8 | PG9 bind confirm 17.1 | PGV04 Ab binding 19.6
CCc1nc2ccc(C(=O)NCC3CCCCC3)cn2c1N(C)C(=O)c1cccc(OC)c1	none (no result: NR2E3 ag-1)
CCc1cc(=O)oc2cc(C)cc(O)c12	PG9 Ab binder 14.5 | PG9 bind confirm 13.5 | PGV04 Ab binding 19.8
COc1cccc(C2/C(=C(/O)c3ccc4c(c3)CC(C)O4)C(=O)C(=O)N2CCCn2ccnc2)c1 (stereo not given)	none
COc1ccc(/C(O)=C2/C(=O)C(=O)N(CCCN(C)C)C2c2ccc(Cl)cc2)cc1OC (stereo not given)	PG9 Ab binder 13.0 | PG9 bind confirm 23.5 | PGV04 Ab binding 29.6
Cc1nc(SCCC(=O)O)c2ccccc2n1	PG9 Ab binder 22.5 (no result: NR1D1 modulator) | PG9 bind confirm 18.6 | PGV04 Ab binding 24.5
COc1ccc(/C(O)=C2/C(=O)C(=O)N(CCCN3CCOCC3)C2c2ccc(Cl)cc2)cc1 (stereo not given)	PG9 Ab binder 11.8 (no result: NR2E3 ag-1) | PG9 bind confirm 25.8 | PGV04 Ab binding 43.1
CCN(CC)S(=O)(=O)c1ccc(N2CC(C(=O)NCCc3c[nH]c4ccccc34)CC2=O)cc1 (stereo not given)	none (no result: NR2E3 ag-1)
Cc1ccc(NC(=O)CN2C(=O)NC3(CCCCC3C)C2=O)cc1S(=O)(=O)N1CCCCC1 (stereo not given)	none
Cc1ccc2nc(-c3ccc(Cl)cc3)c(Cc3ccccc3C(F)(F)F)n2c1	none (no result: NR2E3 ag-1)
COc1ccccc1OCCNC(=O)CCNS(=O)(=O)c1ccc(C)cc1	none (no result: NR2E3 ag-1)
CCOc1ccc(S(=O)(=O)N2CCOCC2)c2ccccc12	none
COc1ccc(Cl)cc1-c1n[nH]c(=S)o1	PG9 Ab binder 37.2 | PG9 bind confirm 35.9 | PGV04 Ab binding 47.9
COc1ccc(Cl)cc1-c1nc(SCC(=O)N(C)C2CCS(=O)(=O)C2)n[nH]1 (stereo not given)	none (no result: NR2E3 ag-1)
CC1(C)Cc2nc3sc4c(SCC(=O)NCc5ccccc5)ncnc4c3cc2CO1	PG9 Ab binder 48.4 | PG9 bind confirm 86.2 | PGV04 Ab binding 87.9
Cc1cc(C)c2c(N)c(C(=O)Nc3cccc(C)c3C)sc2n1	PG9 Ab binder 8.9 | PG9 bind confirm 45.8 | PGV04 Ab binding 69.6
COCCn1c(C)nnc1SCC(=O)NNC(=O)c1ccc(Br)cc1	none (no result: NR2E3 ag-1)
CCCc1cc(=O)oc2cc(C)cc(O)c12	PG9 Ab binder 9.3 | PG9 bind confirm 14.2 | PGV04 Ab binding 19.4
O=C(/C=C/Nc1ccccc1)C(F)(F)F	PG9 Ab binder 9.3 | PG9 bind confirm inactive | PGV04 Ab binding inactive
O=C(c1ccccc1)c1cc2cc(Cl)ccc2[nH]1	none
N#C/C(=C\c1ccccc1C(F)(F)F)C(=O)Nc1ccccc1	none
CCN1/C(=C/c2ccc3cc(C)ccc3[n+]2C)Sc2ccc3sccc3c21	none (no result: NR2E3 ag-1)
Nc1cc(=O)[nH]c(SCc2cccc3ccccc23)n1	none
COC(=O)Cc1c(C)c2c(O)cc(C)cc2oc1=O	PG9 Ab binder 10.4 | PG9 bind confirm 18.1 | PGV04 Ab binding 17.6 | PG9 binder DR inactive | PGV04 binding DR inactive | PG126 binding DR inactive
Cn1ccc(-c2ccccc2)c(C#N)c1=O	none
O=C(Cn1cnc2c(NCc3ccccc3)ncnc21)NCc1ccc2[nH]ccc2c1	PG9 Ab binder 33.3 (no result: NR2E3 ag-1) | PG9 bind confirm 15.7 | PGV04 Ab binding 28.9
COc1ccc(C(=O)NCCN(C)C)c2nc3ccccc3cc12	PG9 Ab binder 22.5 (no result: NR2E3 ag-1) | PG9 bind confirm 19.7 | PGV04 Ab binding 17.9 | PG9 binder DR inactive | PGV04 binding DR inactive | PG126 binding DR inactive
Nc1ccn(C2CCCCO2)c(=O)n1 (stereo not given)	PG9 Ab binder 13.9 (no result: NR2E3 ag-1) | PG9 bind confirm inactive | PGV04 Ab binding inactive
CCOC(=O)c1c(C)[nH]c(C(=O)COC(=O)COc2ccc(OC)cc2)c1C	PG9 Ab binder 34.5 | PG9 bind confirm 35.2 | PGV04 Ab binding 53.2
COc1cccc(Nc2nc3cc(OC)ccc3cc2C#N)c1	PG9 Ab binder 13.4 | PG9 bind confirm 23.9 | PGV04 Ab binding 24.6
COC(=O)c1sc2ccccc2c1NC(=O)c1ccc(S(=O)(=O)N2CC(C)CC(C)C2)cc1 (stereo not given)	none
